Most compounds without a hit are left out; they make up all but 2.1% or so of the library.
ERp5 block: inhibitors of ERp5-driven insulin aggregation, primary screen, biochemical, turbidity, absorbance 650 nm, single point | 90 min | inhibition, % at 9.99 µM | 0.05% of 350,000 active | AID 651711, 2012;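 active = mean replicate inhibition above about 25%, with every replicate also reaching it, limit read from the data, passing the limit was not always enough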
Target sequence (Q15084 whole entry, looked up): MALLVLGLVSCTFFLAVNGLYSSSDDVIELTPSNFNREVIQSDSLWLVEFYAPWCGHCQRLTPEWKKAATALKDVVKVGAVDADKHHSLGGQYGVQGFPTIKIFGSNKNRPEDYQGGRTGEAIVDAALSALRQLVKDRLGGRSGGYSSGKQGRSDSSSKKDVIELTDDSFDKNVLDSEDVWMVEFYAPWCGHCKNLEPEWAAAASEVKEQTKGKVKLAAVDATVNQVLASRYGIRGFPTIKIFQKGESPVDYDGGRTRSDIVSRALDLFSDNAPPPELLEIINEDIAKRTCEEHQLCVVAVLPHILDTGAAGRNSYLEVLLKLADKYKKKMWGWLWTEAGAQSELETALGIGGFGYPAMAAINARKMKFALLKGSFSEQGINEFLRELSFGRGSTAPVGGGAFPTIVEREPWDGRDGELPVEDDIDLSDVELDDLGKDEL
PDI inh: inhibitors of human PDI, primary screen, biochemical, turbidity, single point, plate reader; inhibition, % at 10 µM; 0.052% of 350,000 active; Protein disulfide-isomerase (Homo sapiens), P07237; PDI insulin aggregation turbidity, A650, 90 min; AID 588391, 2011;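 active = mean inhibition across replicates of 30% or more, whatever share of single replicates reach that level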
FGF22 binding: binders of human FGF22 protein, primary screen, FGF22 synaptogenesis inhibitor project, biophysical, thermal shift, single point | activity (Tm shift, normalised), % at 9.99 µM | AID 651658, 2012 | 1.5% of 340,000 active | recombinant FGF22 thermal shift, SYPRO orange fluorescence; percent of sucrose octasulfate shift, DMSO zero | Fibroblast growth factor 22 (Homo sapiens), Q9HCT0;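 active = mean Tm shift, scaled 0 neutral to 100 positive control, at about 1.3% or above, every replicate too, limit read from the data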
FN deposition inh: inhibitors of fibronectin matrix deposition, primary screen, AH1F cells, Alexa488-fibronectin fluorescence, plate reader. AH1F fibroblasts, overnight. inhibition, % at 12.6 µM. 0.086% of 350,000 active. AID 743247, 2014;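 active = mean inhibition across replicates of 30% or more, regardless of how many single replicates reach that level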
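Assay system: AH1F fibroblast monolayer, labelled fibronectin deposition. Amount: 10000 cells per well. Also added: labelled fibronectin 24 nM. Compound: single-point pinned compound. Incubation: cell attachment 1 h, compound and FN exposure overnight. Detection: fluorescence after three HBSS washes, excitation 485 nm, emission 525 nm. Read-out: inhibition of fibronectin deposition signal.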
ARNT-TACC3 inh: disruptors of ARNT/TACC3 protein interaction, primary screen, biochemical, AlphaScreen, single concentration. Transforming acidic coiled-coil-containing protein 3 (Homo sapiens), Q9Y6A5. AlphaScreen His-ARNT PAS-B/GST-TACC3 binding, luminescence; TACC3 fragment carries E629A point mutation. inhibition, % at 9.99 µM. 0.66% of 390,000 active. AID 623870, 2012;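 active = mean inhibition of replicates at least 50% and at least half of replicates each reaching 50%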
MLL AF4-AF9 inh: inhibitors of AF4 peptide binding to AF9, primary screen, biochemical, AlphaScreen, biotin-AF4 peptide, FLAG-AF9, single point; inhibition, % at 10 µM; 0.47% of 350,000 active;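 active = every replicate reaching a set inhibition limit, whatever the replicate mean, cut at about 25% in these data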
A number is an active result; i = inactive; ? = inconclusive; nt = not tested or not shown.

SMILES | ERp5 block | PDI inh | FGF22 binding | FN deposition inh | ARNT-TACC3 inh | MLL AF4-AF9 inh
Cc1ccsc1/C=N/Nc1ncnc2nc[nH]c12 | i | i | i | i | 58 | i
CCOc1ccc(CNC(=O)CS(=O)(=O)Cc2nc(-c3ccc(OC)cc3)oc2C)cc1 | i | nt | i | i | i | 48
Cc1ccc(Nc2nc(-c3ccc(O)c(O)c3)cs2)nc1 | i | nt | i | i | nt | 42
COc1cccc(NC(=O)CSc2ncc(S(=O)(=O)c3ccccc3)c(=O)[nH]2)c1 | i | i | 1.8 | i | i | i
C[C@H]1CN(C)C(=O)Cc2cc(N(C)C)ccc2O[C@@H]1CN(C)C | nt | nt | nt | i | nt | nt
O=C(Nc1ccccc1F)N1C[C@H]2[C@@H](c3ccccc31)[C@@H](CO)N2C(=O)C1CCCC1 | i | nt | i | i | i | i
CCC(=O)c1cn(CC(=O)NCC2CCCO2)c2ccccc12 (centres undefined) | nt | i | nt | i | i | nt
C[C@@H]1CN([C@H](C)CO)C(=O)c2cc(NC(=O)CCN3CCOCC3)ccc2O[C@@H]1CN(C)Cc1ccc(Cl)c(Cl)c1 | i | nt | i | nt | i | i
CC(=O)Nc1ccc(NC(=O)c2ccccc2CCc2ccccc2)cc1 | i | i | 44.1 | i | i | i
O=C(CC1C(=O)NCCN1Cc1ccc(-c2ccccc2)cc1)NCC1CC1 (centres undefined) | i | i | 44 | i | i | i
Nc1nc(NC(=O)/C=C\C(=O)O)nn1-c1ccccc1 | ? | i | i | i | 74 | i
Cc1cc(OCC(=O)N2CCc3ccccc3C2)c(C)cc1Br | i | i | 18 | i | i | i
C[C@H](NC(=O)C[C@@H]1CC[C@@H]2[C@H](COC[C@H](O)CN2C(=O)Nc2cccc(F)c2)O1)c1ccccc1 | i | nt | i | i | i | i
O=C(Cn1c(NCCO)nc2ccccc21)NCC1CCCO1 (centres undefined) | i | i | 43 | i | i | i
O=C(c1ccccn1)N1CC2(C1)[C@@H](c1ccccc1)[C@@H](CO)N2C(=O)CC1CC1 | i | nt | i | nt | nt | i
C[C@H]1C(C(=O)N(C)C2CCCCC2)=Cc2c(n(-c3ccc(F)cc3)c(=O)n2CCCOc2ccccc2)C=C1c1ccccc1 | i | nt | i | i | nt | 84
C[C@H]1CN([C@@H](C)CO)C(=O)c2cc(N(C)C)ccc2O[C@H]1CN(C)Cc1ccc(Oc2ccccc2)cc1 | i | nt | i | i | i | 45
Cc1ccc(CNC(C)c2ccccc2)cc1 (centres undefined) | nt | i | nt | i | i | nt
CCOC(=O)N1CCC(N2Cc3cccc(C(=O)Nc4ccc(N(CC)CC)cc4C)c3C2=O)CC1 | i | i | i | i | i | 43
COc1ccc2nc(NC(=O)CCn3cccc3)sc2c1 | nt | i | nt | nt | i | nt
CCn1c(CCC(=O)O)nc2cc(S(=O)(=O)N3CCOCC3)ccc21 | i | i | i | i | i | i

Source: PubChem BioAssay
